Experiments:
BXPC-3 = assay: Cytotoxicity against human BxPC3 cells after 48 hrs by MTT assay; assay type: functional, cell-based; details: BXPC-3, 48 h
Summary of the method: (§1)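 Pancreatic lines kept at 37 °C, 5% CO2. AsPC1, BxPC3 and Panc02 grown in RPMI with 10% FBS. MIAPaCa2 in DMEM with 10% FBS and 2.5% horse serum. PANC1 in DMEM with 10% FBS. KCKO in RPMI with 10% FBS plus pyruvate, HEPES and glutamine. KP02 in DMEM/F12 with 10% FBS.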

ASPC1 = assay: Cytotoxicity against human AsPC1 cells after 48 hrs by MTT assay; assay type: functional, cell-based; details: ASPC1, 48 h; summary of the method: as §1
MIA PaCa-2 = assay: Cytotoxicity against human MIAPaCa2 cells after 48 hrs by MTT assay; assay type: functional, cell-based; details: MIA PaCa-2, 48 h; summary of the method: as §1
[1] = Cytotoxicity against mouse Kp02 cells after 48 hrs by MTT assay; assay type: functional, cell-based; summary of the method: as §1
[2] = biological target: ATP-dependent translocase ABCB1 (Homo sapiens, UniProt P08183); assay: Inhibition of human MDR1 expressed in MDCK-MDR1 cells assessed as calcein cell accumulation after 30 mins by spectrofluorimetry; assay type: cell-based
Summary of the method: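 Confluent MDCK-MDR1 monolayers given test compound (0.1-100 µM) for 30 min at 37 °C, then calcein-AM at 2.5 µM final for 30 min. Washed with ice-cold PBS and read at ex 485 / em 535 nm. Fluorescence rise over untreated basal level fitted against log dose to give EC50; n ≥ 3 experiments in duplicate.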

[3] = Cytotoxicity against mouse KCKO cells after 48 hrs by MTT assay; assay type: functional, cell-based; summary of the method: as §1
Panc02 = assay: Cytotoxicity against mouse Panc02 cells after 48 hrs by MTT assay; assay type: functional, cell-based; details: Panc02, 48 h; summary of the method: as §1

ATP-dependent translocase ABCB1, sequence (P08183 whole entry): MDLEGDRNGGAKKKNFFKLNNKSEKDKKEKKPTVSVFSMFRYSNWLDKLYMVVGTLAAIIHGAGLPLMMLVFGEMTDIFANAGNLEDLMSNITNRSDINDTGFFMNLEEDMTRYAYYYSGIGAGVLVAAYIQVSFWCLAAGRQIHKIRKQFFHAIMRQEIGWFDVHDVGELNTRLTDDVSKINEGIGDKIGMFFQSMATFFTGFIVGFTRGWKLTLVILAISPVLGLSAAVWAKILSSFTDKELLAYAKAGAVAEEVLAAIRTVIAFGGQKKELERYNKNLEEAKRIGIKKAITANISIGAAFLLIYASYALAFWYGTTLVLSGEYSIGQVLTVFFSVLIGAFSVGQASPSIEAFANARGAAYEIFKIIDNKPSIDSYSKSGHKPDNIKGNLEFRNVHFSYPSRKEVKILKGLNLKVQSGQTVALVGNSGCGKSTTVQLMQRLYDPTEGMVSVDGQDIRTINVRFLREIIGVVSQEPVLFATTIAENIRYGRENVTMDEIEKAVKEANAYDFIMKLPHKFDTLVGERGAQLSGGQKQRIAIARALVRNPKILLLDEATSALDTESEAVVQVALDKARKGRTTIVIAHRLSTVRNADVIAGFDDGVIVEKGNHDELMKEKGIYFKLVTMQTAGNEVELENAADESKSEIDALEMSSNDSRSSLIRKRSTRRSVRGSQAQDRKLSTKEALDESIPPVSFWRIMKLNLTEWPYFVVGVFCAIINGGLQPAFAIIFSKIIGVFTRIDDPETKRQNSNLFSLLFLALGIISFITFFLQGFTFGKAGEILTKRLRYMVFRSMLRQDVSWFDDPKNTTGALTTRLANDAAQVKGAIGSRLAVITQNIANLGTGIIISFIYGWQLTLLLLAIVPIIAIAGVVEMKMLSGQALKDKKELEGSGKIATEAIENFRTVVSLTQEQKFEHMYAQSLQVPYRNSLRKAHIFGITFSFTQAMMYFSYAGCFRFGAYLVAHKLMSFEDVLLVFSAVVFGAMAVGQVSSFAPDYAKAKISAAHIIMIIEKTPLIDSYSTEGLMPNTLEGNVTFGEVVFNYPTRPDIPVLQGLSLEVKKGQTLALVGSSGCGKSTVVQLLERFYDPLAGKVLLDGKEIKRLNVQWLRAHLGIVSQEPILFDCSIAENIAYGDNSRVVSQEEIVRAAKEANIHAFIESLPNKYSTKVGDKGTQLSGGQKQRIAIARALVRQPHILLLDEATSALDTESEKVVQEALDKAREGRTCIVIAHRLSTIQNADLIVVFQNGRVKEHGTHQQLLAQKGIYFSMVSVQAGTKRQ

| EC50 [2] | SMILES | EC50 (BXPC-3) | EC50 (ASPC1) | EC50 (MIA PaCa-2) | EC50 [1] | EC50 [3] | EC50 (Panc02) |
| --- | --- | --- | --- | --- | --- | --- | --- |
| 6.09 µM | COc1cc2c(cc1OC)CN(CCCCn1ccc3ccccc31)CC2 | > 100 µM | > 100 µM | 40 µM | 49 µM | 77 µM | > 100 µM |
| 0.46 µM | c1ccc2c(c1)ccn2CCCCN1CCN(C2CCCCC2)CC1 | > 100 µM | > 100 µM | 79 µM | 70 µM | 67 µM | > 100 µM |
